According to ChEMBL document CHEMBL4028857, “Anchimerically Activated ProTides as Inhibitors of Cap-Dependent Translation and Inducers of Chemosensitization in Mantle Cell Lymphoma” (J Med Chem, 2017):
Active and inactive are the calls of the source. The rule behind the calls is not given here.

How the values were obtained:
[1] = Half life in HEPES buffer at 80 uM at pH 7.2 by RP-HPLC analysis; type: physicochemical
How it was run: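 Compound at 80 µM in 20 mM HEPES (pH 7.2 or 2.0) incubated at 37 °C; aliquots analyzed by RP-HPLC at 0, 1, 4, 6, 12, 18 and 24 h to follow methylthioalkyl deprotection and derive half-life.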

[2] = Half life in Sprague-Dawley rat plasma at 150 uM at pH 7.4 by RP-LCMS analysis; type: ADME
How it was run: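 Pooled female Sprague-Dawley rat plasma, pre-warmed 2 min at 37 °C, incubated with compound in triplicate at 37 °C to follow deprotection and half-life.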

[3] = (§1) Prodrug activation in human Mino cells assessed as 9-((2R,3R,4S,5R)-5-(((((2-(1H-Indol-3-yl)ethyl)amino)-(hydroxy)phosphoryl)oxy)methyl)-3,4-dihydroxytetrahydrofuran-2-yl)-2-amino-7-(2-(4-chlorophenoxy)ethyl)-6-oxo-6,9-dihydro-1H-purin-7-ium formation per 5 million cells at 150 uM after 12 hrs by LC-MS/MS analysis; type: cell-based
How it was run: (§2)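 Mantle cell lymphoma cells (five million) grown in RPMI with 10% FBS, penicillin/streptomycin and L-glutamine at 37 °C, 5% CO2, then exposed to 150 µM compound for 12 h at 37 °C. Washed with ice-cold PBS, pellet extracted in MeOH/NH4OAc (60:40) with 80 fmol internal standards, three liquid-N2 freeze–thaw cycles, filtered, dried, redissolved in 20 mM HEPES pH 7.2. Analysed by LC-MS/MS against a standard curve.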

Z-138 [4] = assay: as §1, with “Z138” for “Mino”; type: cell-based; conditions: z-138, 12 h; how it was run: as §2
[5] = molecular target: T1, Adenosine 5'-monophosphoramidase HINT1 (Homo sapiens, UniProt P49773); assay: Prodrug activation in human Mino cells assessed as Hint1 mediated 2-amino-7-(2-(4-chlorophenoxy)ethyl)-9-((2R,3R,4S,5R)-3,4-dihydroxy-5-(phosphonooxymethyl)tetrahydrofuran-2-yl)-6-oxo-6,9-dihydro-1H-purin-7-ium formation per 5 million cells at 150 uM after 12 hrs by LC-MS/MS analysis; type: cell-based; how it was run: as §2
[6] = molecular target: T1, Adenosine 5'-monophosphoramidase HINT1; assay: Prodrug activation in human GRANTA-519 cells assessed as Hint1 mediated 2-amino-7-(2-(4-chlorophenoxy)ethyl)-9-((2R,3R,4S,5R)-3,4-dihydroxy-5-(phosphonooxymethyl)tetrahydrofuran-2-yl)-6-oxo-6,9-dihydro-1H-purin-7-ium formation per 5 million cells at 150 uM after 12 hrs by LC-MS/MS analysis; type: cell-based
How it was run: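 Five million MCL cells in RPMI/10% FBS with penicillin, streptomycin and L-glutamine were exposed to compound (150 µM) for 12 h at 37 °C. Cells were washed in cold PBS, extracted in MeOH/NH4OAc (60:40) with 80 fmol internal standards, freeze-thawed three times, then filtered and dried. Residue was taken up in HEPES for LC-MS/MS, quantified against an internal-standard curve.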

Z-138 [7] = assay: Antiproliferative activity against human Z138 cells preincubated for 48 hrs followed by thymidine addition measure after 16 hrs by Thymidine incorporation assay; type: functional, cell-based
How it was run: (§3)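 MCL lines treated 48 h with compound re-added daily, alone or with co-drug (ibrutinib 25 µM where used), then thymidine added for a further 16 h; proliferation read as thymidine incorporation.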

[8] = molecular target: Eukaryotic translation initiation factor 4E (Homo sapiens) (UniProt P06730); assay: Inhibition of eIF4E in human Mino cells assessed as down regulation of c-Myc protein expression after 48 hrs by Western blot method; type: cell-based
How it was run: (§4)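 MCL lines treated 48 h with compound; protein quantified and Western blotted with eIF4E, eIF4G, actin, c-Myc and Bcl-2 antibodies.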

[9] = molecular target: Eukaryotic translation initiation factor 4E (Homo sapiens) (UniProt P06730); assay: Inhibition of eIF4E in human GRANTA-519 cells assessed as increase in p27 protein expression after 48 hrs by Western blot method; type: cell-based; how it was run: as §4
[10] = molecular target: Eukaryotic translation initiation factor 4E (Homo sapiens) (UniProt P06730); assay: Inhibition of eIF4E in human GRANTA-519 cells assessed as down regulation of Bcl-2 protein expression at 50 to 200 uM after 48 hrs by Western blot method; type: cell-based; how it was run: as §4
[11] = molecular target: Eukaryotic translation initiation factor 4E (Homo sapiens) (UniProt P06730); assay: Inhibition of eIF4E in human Mino cells assessed as down regulation of Bcl-2 expression at 50 to 200 uM after 48 hrs by Western blot method; type: cell-based; how it was run: as §4
[12] = molecular target: Eukaryotic translation initiation factor 4E (Homo sapiens) (UniProt P06730); assay: Inhibition of eIF4E in human Mino cells assessed as down regulation of c-Myc mRNA expression at 100 uM by RT-PCR based RNA Immunoprecipitation; type: cell-based
How it was run: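 RNA-immunoprecipitation on Mino cells with a RNA-binding protein immunoprecipitation kit.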

[13] = molecular target: Eukaryotic translation initiation factor 4E (Homo sapiens) (UniProt P06730); assay: Inhibition of eIF4E in human Mino cells assessed as potentiation of dexamethasone induced antiproliferation at 100 uM preincubated for 48 hrs followed by thymidine addition measure after 16 hrs by Thymidine incorporation assay; type: cell-based; how it was run: as §3
[14] = molecular target: Eukaryotic translation initiation factor 4E (Homo sapiens) (UniProt P06730); assay: Inhibition of eIF4E in human Mino cells assessed as down regulation of c-Myc protein expression at 100 uM after 48 hrs in presence of ibrutinib by Western blot analysis; type: cell-based; how it was run: as §4
[15] = molecular target: Eukaryotic translation initiation factor 4E-binding protein 1 (Homo sapiens) (UniProt Q13541); assay: Inhibition of 4EBP1 phosphorylation at Ser 65 residues in human Mino cells at 100 uM after 48 hrs in presence of ibrutinib by Western blot analysis; type: cell-based; how it was run: as §4
[16] = molecular target: T1, Adenosine 5'-monophosphoramidase HINT1; assay: (§5) Prodrug activation in human Z138 cells assessed as hint1-mediated 2-amino-7-(2-(4-chlorophenoxy)ethyl)-9-((2R,3R,4S,5R)-3,4-dihydroxy-5-(phosphonooxymethyl)tetrahydrofuran-2-yl)-6-oxo-6,9-dihydro-1H-purin-7-ium formation per 5 million cells at 150 uM after 12 hrs by LC-MS/MS analysis relative to 9-((2R,3R,4S,5R)-5-(((((2-(1H-Indol-3-yl)ethyl)amino)-(hydroxy)phosphoryl)oxy)methyl)-3,4-dihydroxytetrahydrofuran-2-yl)-2-amino-7-(2-(4-chlorophenoxy)ethyl)-6-oxo-6,9-dihydro-1H-purin-7-ium; type: cell-based; how it was run: as §2
[17] = molecular target: T1, Adenosine 5'-monophosphoramidase HINT1; assay: as §5, with “GRANTA-519” for “Z138”; type: cell-based; how it was run: as §2
[18] = AUC (0 to 8 hrs) in Sprague-Dawley rat plasma at 25 mg/kg, po by LC-MS/MS analysis; type: ADME, organism-based; parameters: time < 8 hr, dose 25 mg/kg, route oral
How it was run: (§6)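 Female Sprague-Dawley rats (250-274 g, n=3, catheterized femoral/jugular veins) dosed once p.o. by gavage (25 mg/kg) then, after a 3-day washout, i.v. (2.5 mg/kg). Formulation: 10 mg/mL in 0.5% aqueous CMC with 5% DMSO. Serial blood draws to 480 min into K2EDTA; plasma protein-precipitated with acetonitrile plus internal standards; LC-MS/MS (positive MRM); non-compartmental PK; %F from dose-normalized AUC per rat.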

[19] = AUC (0 to 8 hrs) in Sprague-Dawley rat plasma at 2.5 mg/kg, iv by LC-MS/MS analysis; type: ADME, organism-based; parameters: time < 8 hr, dose 2.5 mg/kg, route intravenous; how it was run: as §6
Rattus norvegicus = assay: AUC (0 to 8 hrs) in Sprague-Dawley rat plasma assessed as 9-((2R,3R,4S,5R)-5-(((((2-(1H-Indol-3-yl)ethyl)amino)-(hydroxy)phosphoryl)oxy)methyl)-3,4-dihydroxytetrahydrofuran-2-yl)-2-amino-7-(2-(4-chlorophenoxy)ethyl)-6-oxo-6,9-dihydro-1H-purin-7-ium at 25 mg/kg, po by LC-MS/MS analysis; type: ADME, organism-based; parameters: time < 8 hr, dose 25 mg/kg, route oral; conditions: in vivo; how it was run: as §6
[20] = Cmax in Sprague-Dawley rat at 25 mg/kg, po measured at 30 mins post dose by LC-MS/MS analysis; type: ADME, organism-based; parameters: dose 25 mg/kg, route oral; conditions: in vivo; how it was run: as §6

T1 sequence (P49773 whole entry): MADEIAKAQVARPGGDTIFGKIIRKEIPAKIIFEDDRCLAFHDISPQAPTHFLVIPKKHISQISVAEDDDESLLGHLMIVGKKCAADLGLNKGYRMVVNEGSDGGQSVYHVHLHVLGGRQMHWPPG
Eukaryotic translation initiation factor 4E (Homo sapiens), sequence (P06730 whole entry): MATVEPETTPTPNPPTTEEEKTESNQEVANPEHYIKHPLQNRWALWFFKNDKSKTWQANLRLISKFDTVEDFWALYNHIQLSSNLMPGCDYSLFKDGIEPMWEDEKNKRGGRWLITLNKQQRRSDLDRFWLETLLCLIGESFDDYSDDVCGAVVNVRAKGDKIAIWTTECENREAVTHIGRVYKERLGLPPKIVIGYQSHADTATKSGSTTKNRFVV
Eukaryotic translation initiation factor 4E-binding protein 1 (Homo sapiens), sequence (Q13541 whole entry): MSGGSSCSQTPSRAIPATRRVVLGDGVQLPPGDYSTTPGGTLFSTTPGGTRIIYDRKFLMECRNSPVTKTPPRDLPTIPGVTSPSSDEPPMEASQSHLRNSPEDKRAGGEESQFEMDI

CSCCOP(=O)(NCCc1c[nH]c2ccccc12)OC[C@H]1O[C@@H](n2c[n+](CCOc3ccc(Cl)cc3)c3c(=O)[nH]c(N)nc32)[C@H](O)[C@@H]1O (stereo partly specified)
half-life at 80 µM [1]: 8.5 h | half-life at 150 µM [2]: 7.2 h | Drug metabolism [3]: 64.6 pmol | Drug metabolism (Z-138 [4]): 37.3 pmol | Drug metabolism [5]: 218 pmol | Drug metabolism [6]: 10.3 pmol | Activity (Z-138 [7]): Dose-dependent effect | inhibition [8]: Dose-dependent effect | inhibition [9]: Dose-dependent effect | inhibition [10]: inactive | inhibition [11]: inactive | inhibition [12]: inactive | inhibition [13]: Active | inhibition [14]: Active | inhibition [15]: Active | fold change (FC) [16]: 520 | fold change (FC) [17]: 1.9 | AUC(0-t) at 8 h [18]: 28.3 ng·h/mL | AUC(0-t) at 8 h [19]: 23.3 ng·h/mL | AUC (Rattus norvegicus): 2.6 µg·min/mL | Cmax [20]: 5 ng/mL
